# MC4R antagonist: human MC4R antagonism in cAMP assay; MC4R-expressing cells, MTII-stimulated cAMP, LANCE TR-FRET; AID 540295; P32245; inhibition, % at 6.5 µM; 0.48% of 360,000 active;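 active = inhibition above its plate's cutoff, the mean of tested wells on that plate plus 3 SD, cut at about 29% in these data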;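 also: 0% = Melanotan II alone and 100% = Melanotan II plus saturating MCL0020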
#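 System: U2OS cells stably expressing human melanocortin 4 receptor (MC4R). Reagent: Melanotan II challenge after compound preincubation. Doses: 6.5 µM. Times: 30-min compound, 1-h challenge, 1-h detection, room temperature. Measured by: TR-FRET with Eu-cAMP and labeled anti-cAMP, 671 nm. Replicates: singlicate.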
# ANO1 block: blocks the mouse calcium-activated chloride channel TMEM16A; Q8BHY3; HEK293 TMEM16A/YFP iodide influx fluorescence, ionomycin; normalized B-score (activity score, 25-100; higher = stronger inhibition) at 10 µM; 1.2% of 310,000 active; AID 588511;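 active = ratio plate-corrected score three or more library SD toward inhibition, starting fluorescence score within five deviations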;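 also: score derived from kinetic fluorescence span divided by baseline fluorescence per well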
# HTR2A ag: mouse HTR2A agonism via beta-arrestin recruitment; P35363; CHO-K1 mHTR2A beta-arrestin complementation, luminescence; percent of 30 µM serotonin response; activation, % at 7.6 µM; 0.66% of 360,000 active;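 active = activation above a run cutoff, the mean activation of all tested compounds plus 3 SD, cut at about 14% in these data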;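 also: 0% = plate median of compound wells and 100% = 30 µM serotonin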
# ANO1 activ: activators or potentiators of mouse TMEM16A chloride channel; Q8BHY3; HEK293 TMEM16A/YFP-H148Q/I152L, iodide quench fluorescence; active compounds read low; B-score at 10 µM; 0.3% of 340,000 active;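 active = fluorescence-ratio B-score plate-corrected deviation score at least 3 library SD below zero, with starting fluorescence score within 5 deviations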;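 also: channel opened by trigger with iodide after compound preincubation; score built on the fluorescence ratio of max minus min over baseline; more negative score means more quench and so TMEM16A activation or potentiation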
# MIN6 prolif: inducers of beta-cell replication in MIN6 cells; MIN6 cells proliferation, ATPlite luminescence, 48 h; cells starved in 0.2% serum; 100% = growth in 10% serum; proliferation, % at 10 µM; 0.29% of 330,000 active; AID 2380;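 active = compounds whose signal lies at least 3.5 SD above the mean of all wells on their plate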;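 also: 0% = DMSO-treated cells in low-serum medium and 100% = 10% serum control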
# MC4R barr agon: human MC4R agonism via beta-arrestin; P32245; U2OS MC4R beta-arrestin complementation, luminescence; percent of melanotan II response, DMSO zero; activation, % at 8.9 µM; 0.98% of 360,000 active; AID 540308;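 active = activation above a per-plate cutoff, the mean activation of sample wells on that plate plus 3 SD, cut at about 8% in these data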
# MC4R barr ag: human MC4R beta-arrestin agonism confirmation. shares compounds with MC4R barr agon. U2OS MC4R beta-arrestin recruitment, luminescence; scaled DMSO 0%, Melanotan II 100%. activation, % at 8.9 µM. 31% of 2,400 active. AID 602192;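 active = mean activation across replicates above the hit cutoff set in the earlier primary screen, cut at about 8% in these data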
# MOR DOR agonist: OPRM1-OPRD1 heterodimer agonism counter-screen; 5.8% of 2,400 active; shares compounds with MC4R barr agon; activation, % at 9.2 µM; AID 602194; U2OS PathHunter beta-arrestin, beta-gal luminescence; percent of deltorphin B response, DMSO zero;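 active = mean activation across replicates exceeds the hit threshold derived in the earlier primary screen, cut at about 18% in these data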;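 also: 100% = deltorphin B at 0.9 µM final and 0% = DMSO alone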
# Numbers without * were called inactive; i = inactive; / = no result shown. Compounds with a hit are over-represented: about 3.4% of the library has one in this group of screens.
SMILES,MC4R antagonist,ANO1 block,HTR2A ag,ANO1 activ,MIN6 prolif,MC4R barr agon,MC4R barr ag,MOR DOR agonist
Cc1cc2nc(NCCCO)n(CC(=O)c3cc(C(C)(C)C)c(O)c(C(C)(C)C)c3)c2cc1C,6.7,100*,10.6,i,-9.0,13.2*,5.7,11.1
CC(=O)c1ccc(N2CCN(S(=O)(=O)c3cc4c(cc3C)NC(=O)CO4)CC2)cc1,6.8,i,4.8,i,3.8,15.8*,0.8,1.8
O=C(COC(=O)c1ccc(S(=O)(=O)N2CCCC2)cc1)NCc1ccco1,27.5,i,0.3,i,0.3,3.4,/,/
Cc1cc(S(=O)(=O)N2CCOCC2)ccc1OCC(=O)Nc1ccc(F)c(Cl)c1,-0.8,i,4.0,i,1.2,15.9*,-1.7,4.2
CCNCc1cc(Cl)c(OCc2ccccc2)c(OCC)c1,-1.8,i,-3.3,i,-6.5,-0.7,/,/
Cn1c(=O)c(C(=O)NNC(=O)c2cccc(Cl)c2)c(O)c2ccccc21,6.6,i,5.6,i,-2.8,9.8*,1.8,6.3
COc1ccc(NC(=O)CN2CCCC2c2cccs2)cc1S(=O)(=O)N1CCCCC1 (centres undefined),11.1,/,-6.8,i,0.6,-0.4,/,/
CCCCN1CCCCC1(C)C(=O)NCc1cccc(OC)c1 (centres undefined),-2.2,/,3.3,/,/,2.4,/,/
CCC(=O)Oc1ccc(-c2cnc3ccccc3n2)cc1,-15.3,i,0.9,i,-3.5,2.8,/,/
O=C(CCCc1ccccc1)Nc1nccs1,-3.9,i,-0.9,i,0.6,-2.0,/,/
CC(C)[C@H](NC(=O)Cc1ccccc1)C(=O)OCc1cc(=O)n2c(n1)sc1ccccc12,25.2,i,6.6,i,1.2,14.1*,1.8,3.6
O=C(Nc1ccccc1C(=O)NCCc1ccccc1)c1cnccn1,10.8,i,10.9,i,0.0,-1.9,/,/
O=C(OCC(=O)c1c[nH]c2ccccc12)c1cc2ccccc2cc1O,-1.0,i,6.0,i,-2.1,12.5*,2.5,2.9
Cc1nnc(N2CCCC(C(=O)NCc3ccc(OC(C)C)cc3)C2)c2nn(-c3ccccc3)c(C)c12 (centres undefined),7.9,i,4.1,i,-6.3,11.9*,4.0,3.0
COc1ccc(CNC(=O)[C@@H]2CC=C[C@@H]3CCN(Cc4ccc(Cl)c(Cl)c4)C(=O)[C@@H]32)cc1,0.7,i,-2.4,i,-5.9,17.7*,8.8*,3.3
COC(=O)CSc1cc(SCC(=O)OC)c(C#N)c(SCC(=O)OC)c1,14.0,i,5.6,i,-6.0,-1.5,/,/
Cn1c2ccccc2c2cnn(CC(=O)Nc3cccc(F)c3)c(=O)c21,8.5,i,-1.5,i,-5.1,9.7*,1.4,2.8
COc1ccc(OC)c2sc(NC(=O)CCSc3ccccc3)nc12,-0.2,i,3.0,i,-1.9,11.0*,2.0,8.2
Cc1ccc(O)c(-c2cc(-c3cccc(F)c3)n[nH]2)c1,-7.8,i,-1.6,i,-5.4,10.0*,5.1,6.6
O=C1N/C(=N\N=C\c2cccs2)SC1Cc1ccc(Cl)c(Cl)c1 (centres undefined),3.6,i,-2.8,i,-2.1,10.1*,-2.5,4.0
CCOC(=O)c1cc(S(=O)(=O)NC2CCC(C)CC2)cn1C (centres undefined),5.5,i,5.2,i,-2.5,0.6,/,/
O=C(NCc1ccccc1Cl)c1ccc2sc([C@@H]3O[C@H](CO)[C@H](O)[C@H](O)[C@H]3O)nc2c1,4.3,/,-0.6,/,/,-0.6,/,/
Cc1ccc(S(=O)(=O)Nc2ccc(-c3nc4ccc(C)cc4s3)cc2)cc1,7.6,i,-5.3,i,0.0,13.8*,14.5*,2.8
O=c1[nH]c(=O)n2ncnc2[nH]1,3.5,/,3.6,/,/,0.4,/,/
CCOC(=O)C1=CCN(S(=O)(=O)c2ccc(C)cc2)C1c1cccc(C)c1 (centres undefined),/,/,-3.7,/,/,/,/,/
SMILES,MC4R antagonist,ANO1 block,HTR2A ag,ANO1 activ,MIN6 prolif,MC4R barr agon,MC4R barr ag,MOR DOR agonist
C[C@H](NC(=O)[C@@H]1CCCN1C(=O)[C@@H]1CCCN1C(=O)OC(C)(C)C)c1ccccc1,/,/,-1.5,/,/,/,/,/
O=C(NC(=S)NCCC1=CCCCC1)c1ccco1,9.8,i,-2.6,i,-1.9,10.1*,-0.9,6.6
CNC(=S)Nc1cccc([N+](=O)[O-])c1,21.1,i,-1.1,i,-0.1,-1.6,/,/
COc1cccc(-c2cnc3c(NC=O)cc(-c4cccc(C(=O)N(C)C)c4)cn23)c1,-10.8,/,9.3,/,/,30.5*,21.5*,1.2
CSc1nc2ccc(NC(=O)COc3ccccc3F)cc2s1,1.4,/,10.7,i,1.7,10.2*,0.1,3.2
Cc1oc(-c2ccccc2)nc1CS(=O)CC(=O)NC1CCCC1 (centres undefined),7.0,i,1.2,i,-2.2,-0.1,/,/
COc1cc2c(cc1NC(=O)c1cccc([N+](=O)[O-])c1)oc1ccccc12,-23.1,i,0.4,i,-1.5,22.2*,30.5*,47.2*
CCOC(=O)Cc1csc(NC(=O)c2sc3nc4cc(C)ccc4cc3c2N)n1,11.3,i,5.3,i,-3.9,38.9*,24.9*,2.5
O=C(Nc1ccncc1)c1cccc(F)c1,0.1,i,3.2,i,0.0,-0.8,/,/
CC(=O)Nc1cc(-c2cccc(C(=O)N(C)C)c2)cn2c(-c3ccc(C(C)=O)cc3)cnc12,20.9,/,9.9,/,/,11.2*,6.3,0.7
COC(=O)Cc1nnc(NC(=O)c2ccccc2)s1,7.6,i,-3.0,i,-0.7,-2.3,/,/
O=C(Nc1cc(N2CCOCC2)ncn1)Nc1cccc2ccccc12,11.8,i,1.9,i,-2.8,21.6*,7.3,5.0
Cc1n[nH]c(=S)n1/N=C/c1ccccc1OCc1ccc(Cl)cc1Cl,-1.5,i,5.3,i,-0.9,18.6*,15.8*,3.5
N#Cc1c(-c2ccccc2)c(C#N)c2nc3ccccc3n2c1N,7.8,i,7.8,i,-4.8,11.0*,0.9,4.1
Cc1ccc(-c2csc3nc4c5ccccc5c(NCCCN(C)C)nn4c(=O)c23)cc1,-0.1,i,-6.5,i,-7.0,13.4*,32.7*,9.3

# Compound activity: PubChem, several laboratories
